{
  "source": "ChEMBL document CHEMBL4265991",
  "proteins": {"B1": {"name": "Inosine-5'-monophosphate dehydrogenase (Cryptococcus neoformans var. neoformans serotype D (strain JEC21 /ATCC MYA-565) (Filobasidiella neoformans)), Q5KP44 (protein)", "chain": "MADTNPNAPPRSDSLLNPADALKYLEEYPRGDGLSLQELMDSRKNGGLTYNDFLVLPGHISFPASDVSLQSRATKNIVLNTPFLSSPMDTVTEDRMAIALALHGGLGIIHHNCSAEEQAAMVRRVKKYENGFITDPLCLGPDATVGDVLEIKAKFGFCGVPITETGAPNSKLLGIVTGRDVQFQDAETPIKSVMTTEVVTGSSPITLEKANSLLRETKKGKLPIVDSNGHLVSLVARSDLLKNQNYPYASKVPESKQLYCGAAIGTRPGDKDRLKLLAEAGLDVVVLDSSQGDSVYQIEFIKWIKQTYPKIEIIAGNVVTREQAAQLIAAGADGLRIGMGSGSICITQEVMAVGRPQGTAVYAVAEFASRFGIPCIADGGIGNIGHIAKALALGASAVMMGGLLAGTTESPGEYFYHEGKRVKVYRGMGSIEAMEHTQRGSASGKRSILNLDNAATARYFSEADAVKVAQGVSGDVADKGSINKFVPYLFTGLQHSFQDAGVKSVSELHSCARSGSLRFELRTASAQLEGGVHGLNSYTKRLFA"}},
  "key": {"[1]": {"substrate": "COc1c(C)c2c(c(O)c1C/C=C(\\C)CCC(=O)O)C(=O)OC2", "conditions": "Cryptococcus neoformans; 0.039 uM"}, "[2]": {"compound": "O=S1(=O)C=C(Sc2nnc(-c3ccccc3)o2)c2ccccc21", "test": "(§1) Inhibition of recombinant Cryptococcus neoformans His-tagged IMPDH expressed in Escherichia coli BL21 (DE3) at 10 uM assessed as Kcat for substrate using NAD as fixed substrate at 700 uM and IMP as second substrate with varying concentrations of 25 to 800 uM (reference value: 21.5 /s)", "procedure,_shortened": "(§2)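 Recombinant C. neoformans IMPDH, 100 nM final, reaction started by adding enzyme. NADH production monitored at 340 nm. Inhibitor series ran from 20 to 0.31 µM; MPA tested at 312 to 39 nM. Km and Vmax fitted to the Michaelis–Menten equation; inhibition type taken from shifts in Km and Vmax.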"}, "[3]": {"compound": "COc1ccccc1-c1nnc(SC2=CS(=O)(=O)c3ccccc32)o1", "test": "as §1", "procedure,_shortened": "as §2"}, "[4]": {"compound": "O=S1(=O)C=C(Sc2nnc(-c3ccccc3)o2)c2ccccc21", "test": "(§3) Inhibition of recombinant Cryptococcus neoformans His-tagged IMPDH expressed in Escherichia coli BL21 (DE3) at 0.3 uM assessed as Vmax for substrate using NAD as fixed substrate at 700 uM and IMP as second substrate with varying concentrations of 25 to 800 uM (reference value: 1.5 microM/min)", "procedure,_shortened": "as §2"}, "[5]": {"compound": "COc1ccccc1-c1nnc(SC2=CS(=O)(=O)c3ccccc32)o1", "test": "as §3", "procedure,_shortened": "as §2"}, "[6]": {"substrate": "COc1c(C)c2c(c(O)c1C/C=C(\\C)CCC(=O)O)C(=O)OC2", "conditions": "Cryptococcus neoformans; 0.156 uM"}, "[7]": {"substrate": "COc1c(C)c2c(c(O)c1C/C=C(\\C)CCC(=O)O)C(=O)OC2", "conditions": "Cryptococcus neoformans; 0.156 uM", "remark": "listed apart in the source"}, "[8]": {"compound": "O=S1(=O)C=C(Sc2nnc(-c3ccccc3)o2)c2ccccc21", "test": "(§4) Inhibition of recombinant Cryptococcus neoformans His-tagged IMPDH expressed in Escherichia coli BL21 (DE3) at 0.3 uM assessed as Km for substrate using IMP as fixed substrate at 500 uM and NAD as second substrate with varying concentrations of 31.25 to 1300 uM (reference value: 257.5 +/- 23 microM)", "procedure,_shortened": "as §2"}, "[9]": {"compound": "COc1ccccc1-c1nnc(SC2=CS(=O)(=O)c3ccccc32)o1", "test": "as §4", "procedure,_shortened": "as §2"}, "[10]": {"compound": "O=S1(=O)C=C(Sc2nnc(-c3ccccc3)o2)c2ccccc21", "test": "(§5) Inhibition of recombinant Cryptococcus neoformans His-tagged IMPDH expressed in Escherichia coli BL21 (DE3) at 2.5 uM assessed as Kcat for substrate using IMP as fixed substrate at 500 uM and NAD as second substrate with varying concentrations of 31.25 to 1300 uM (reference value: 21.5 /s)", "procedure,_shortened": "as §2"}, "[11]": {"compound": "COc1ccccc1-c1nnc(SC2=CS(=O)(=O)c3ccccc32)o1", "test": "as §5", "procedure,_shortened": "as §2"}, "[12]": {"compound": "O=S1(=O)C=C(Sc2nnc(-c3ccccc3)o2)c2ccccc21", "test": "(§6) Inhibition of recombinant Cryptococcus neoformans His-tagged IMPDH expressed in Escherichia coli BL21 (DE3) at 0.3 uM assessed as Kcat for substrate using NAD as fixed substrate at 700 uM and IMP as second substrate with varying concentrations of 25 to 800 uM (reference value: 21.5 /s)", "procedure,_shortened": "as §2"}, "[13]": {"compound": "COc1ccccc1-c1nnc(SC2=CS(=O)(=O)c3ccccc32)o1", "test": "as §6", "procedure,_shortened": "as §2"}, "[14]": {"compound": "O=S1(=O)C=C(Sc2nnc(-c3ccccc3)o2)c2ccccc21", "test": "(§7) Inhibition of recombinant Cryptococcus neoformans His-tagged IMPDH expressed in Escherichia coli BL21 (DE3) at 10 uM assessed as Vmax for substrate using IMP as fixed substrate at 500 uM and NAD as second substrate with varying concentrations of 31.25 to 1300 uM (reference value: 1.5 microM/min)", "procedure,_shortened": "as §2"}, "[15]": {"compound": "COc1ccccc1-c1nnc(SC2=CS(=O)(=O)c3ccccc32)o1", "test": "as §7", "procedure,_shortened": "as §2"}, "[16]": {"substrate": "COc1c(C)c2c(c(O)c1C/C=C(\\C)CCC(=O)O)C(=O)OC2", "conditions": "Cryptococcus neoformans; 0.156 uM", "remark": "listed apart in the source"}, "[17]": {"substrate": "COc1c(C)c2c(c(O)c1C/C=C(\\C)CCC(=O)O)C(=O)OC2", "conditions": "Cryptococcus neoformans; 0.156 uM", "remark": "listed apart in the source"}, "[18]": {"compound": "O=S1(=O)C=C(Sc2nnc(-c3ccccc3)o2)c2ccccc21", "test": "(§8) Inhibition of recombinant Cryptococcus neoformans His-tagged IMPDH expressed in Escherichia coli BL21 (DE3) at 10 uM assessed as Kcat for substrate using IMP as fixed substrate at 500 uM and NAD as second substrate with varying concentrations of 31.25 to 1300 uM (reference value: 21.5 /s)", "procedure,_shortened": "as §2"}, "[19]": {"compound": "COc1ccccc1-c1nnc(SC2=CS(=O)(=O)c3ccccc32)o1", "test": "as §8", "procedure,_shortened": "as §2"}, "[20]": {"substrate": "COc1c(C)c2c(c(O)c1C/C=C(\\C)CCC(=O)O)C(=O)OC2", "conditions": "Cryptococcus neoformans; 0.078 uM"}, "[21]": {"compound": "O=S1(=O)C=C(Sc2nnc(-c3ccccc3)o2)c2ccccc21", "test": "(§9) Inhibition of recombinant Cryptococcus neoformans His-tagged IMPDH expressed in Escherichia coli BL21 (DE3) at 2.5 uM assessed as Kcat for substrate using NAD as fixed substrate at 700 uM and IMP as second substrate with varying concentrations of 25 to 800 uM (reference value: 21.5 /s)", "procedure,_shortened": "as §2"}, "[22]": {"compound": "COc1ccccc1-c1nnc(SC2=CS(=O)(=O)c3ccccc32)o1", "test": "as §9", "procedure,_shortened": "as §2"}, "[23]": {"substrate": "COc1c(C)c2c(c(O)c1C/C=C(\\C)CCC(=O)O)C(=O)OC2", "conditions": "Cryptococcus neoformans; 0.078 uM", "remark": "listed apart in the source"}, "[24]": {"compound": "O=S1(=O)C=C(Sc2nnc(-c3ccccc3)o2)c2ccccc21", "test": "(§10) Inhibition of recombinant Cryptococcus neoformans His-tagged IMPDH expressed in Escherichia coli BL21 (DE3) at 0.3 uM assessed as Km for substrate using NAD as fixed substrate at 700 uM and IMP as second substrate with varying concentrations of 25 to 800 uM (reference value: 257.5 +/- 23 microM)", "procedure,_shortened": "as §2"}, "[25]": {"compound": "COc1ccccc1-c1nnc(SC2=CS(=O)(=O)c3ccccc32)o1", "test": "as §10", "procedure,_shortened": "as §2"}, "[26]": {"substrate": "COc1c(C)c2c(c(O)c1C/C=C(\\C)CCC(=O)O)C(=O)OC2", "conditions": "Cryptococcus neoformans; 0.039 uM", "remark": "listed apart in the source"}, "[27]": {"compound": "COc1ccccc1-c1nnc(SC2=CS(=O)(=O)c3ccccc32)o1", "test": "Inhibition of recombinant Cryptococcus neoformans His-tagged IMPDH expressed in Escherichia coli BL21 (DE3) at 0.3 uM assessed as Kcat for substrate using IMP as fixed substrate at 500 uM and NAD as second substrate with varying concentrations of 31.25 to 1300 uM (reference value: 21.5 /s)", "procedure,_shortened": "as §2"}},
  "data": [
    {"protein": "B1", "values": [
      {"measurement": "Km", "setting": "[1]", "value": 64, "unit": "µM"},
      {"measurement": "kcat", "setting": "[2]", "value": 0.6, "unit": "s⁻¹"},
      {"measurement": "kcat", "setting": "[3]", "value": 0.7, "unit": "s⁻¹"},
      {"measurement": "Vmax", "setting": "[4]", "value": 1.1, "unit": "µM/min"},
      {"measurement": "Vmax", "setting": "[5]", "value": 1.4, "unit": "µM/min"},
      {"measurement": "kcat", "setting": "[6]", "value": 0.3, "unit": "s⁻¹"},
      {"measurement": "Vmax", "setting": "[7]", "value": 0.3, "unit": "µM/min"},
      {"measurement": "Km", "setting": "[8]", "value": 307, "unit": "µM"},
      {"measurement": "Km", "setting": "[9]", "value": 278, "unit": "µM"},
      {"measurement": "kcat", "setting": "[10]", "value": 1.3, "unit": "s⁻¹"},
      {"measurement": "kcat", "setting": "[11]", "value": 1.5, "unit": "s⁻¹"},
      {"measurement": "kcat", "setting": "[12]", "value": 1.1, "unit": "s⁻¹"},
      {"measurement": "kcat", "setting": "[13]", "value": 1.4, "unit": "s⁻¹"},
      {"measurement": "Vmax", "setting": "[14]", "value": 1, "unit": "µM/min"},
      {"measurement": "Vmax", "setting": "[15]", "value": 1, "unit": "µM/min"},
      {"measurement": "Km", "setting": "[16]", "value": 32, "unit": "µM"},
      {"measurement": "Km", "setting": "[17]", "value": 37, "unit": "µM"},
      {"measurement": "kcat", "setting": "[18]", "value": 1, "unit": "s⁻¹"},
      {"measurement": "kcat", "setting": "[19]", "value": 1, "unit": "s⁻¹"},
      {"measurement": "kcat", "setting": "[20]", "value": 0.6, "unit": "s⁻¹"},
      {"measurement": "kcat", "setting": "[21]", "value": 0.9, "unit": "s⁻¹"},
      {"measurement": "kcat", "setting": "[22]", "value": 1, "unit": "s⁻¹"},
      {"measurement": "Vmax", "setting": "[23]", "value": 0.6, "unit": "µM/min"},
      {"measurement": "Km", "setting": "[24]", "value": 92.5, "unit": "µM"},
      {"measurement": "Km", "setting": "[25]", "value": 93, "unit": "µM"},
      {"measurement": "Vmax", "setting": "[26]", "value": 1.1, "unit": "µM/min"},
      {"measurement": "kcat", "setting": "[27]", "value": 1.5, "unit": "s⁻¹"}
    ]}
  ]
}
